CSC inhib = cancer stem cell viability inhibitors, primary screen, luminescence. cancer stem cell-like cells viability. inhibition, % at 7.5 µM. hit rate 1.1% among 300,000. AID 2717, 2010; in the data active means inhibition above about 75%; inconclusive means no clear call, values can overlap the other calls; tested in HMLE shEcad cells
Beta apoptosis = inhibitors of cytokine-induced beta cell apoptosis, primary screen, luminescence | protection from apoptosis, % (test concentration not listed) | hit rate 0.8% among 300,000 | AID 435005, 2010 | INS-1E cytokine-induced death, ATP luminescence, 48 h; percent of positive-control rescue, neutral wells zero;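 active means Every replicate reaches about 75%, or at least half do and their mean reaches it too, limit read from the data; inconclusive means At least half of replicates reach the limit but their mean does not; inactive means Under half of replicates reach the limit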;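 further: higher means more ATP so stronger rescue from cytokine killing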
SKKanGAS inh = S. pyogenes SKKanGAS growth inhibitors in kanamycin, primary screen, streptokinase expression inhibitor project, SKKanGAS strain, BacTiter-Glo luminescence | hit rate 1.3% among 300,000 | 6 h | inhibition, % at 7.5 µM;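 active means mean replicate score, as percent of positive control median, at least 50; inconclusive means mean below 50 but one replicate at or above 50; inactive means mean and every replicate below 50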;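 further: strain carries kanamycin resistance gene driven by streptokinase promoter and grows in 40 µg/ml kanamycin; loss of luminescence reflects streptokinase promoter inhibition or plain growth inhibition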
Mdm2 MdmX PPI = inhibitors of human Mdm2-MdmX association, primary screen, cell-based, luminescence, split luciferase, SaOS-2, uHTS. hit rate 3% among 330,000. inhibition, % at 8 µM. SaOS-2 split-luciferase Mdm2/MdmX complementation. AID 485346, 2010. Protein Mdm4 (Homo sapiens) + E3 ubiquitin-protein ligase Mdm2 (Homo sapiens), …;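 active means inhibition of at least 50% at 8 µM in the primary screen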
Calb FLC = C. albicans growth inhibition with fluconazole, primary screen, CaCi-2 strain, Alamar Blue fluorescence; AID 1979, 2009; C. albicans CaCi-2 (fluconazole-resistant clinical isolate) + fluconazole, 48 h; hit rate 0.57% among 300,000; growth inhibition, % (test concentration not listed);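 active means growth inhibition above about 58% in most replicates, limit read from the data, passing the limit was not always enough; inconclusive means exactly half the replicates above a set limit; inactive means most replicates below a set limit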;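 further: all wells also contain fluconazole at 8 µg/ml as a sub-toxic cotreatment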
T cruzi inh = inhibitors of intracellular T. cruzi growth, primary screen, luminescence, NIH3T3 host cells; T. cruzi beta-gal in NIH3T3, 90 h; inhibition, % (no concentration beside the values); hit rate 1.4% among 300,000;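 active means mean inhibition across valid replicates above about 55%, limit read from the data; inconclusive means mean below that limit but half or more replicates reach it; inactive means mean below it, under half of replicates reach it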;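 further: signal also drops with host cell toxicity which is not excluded here; higher percent means less beta-gal luminescence so fewer parasites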
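Assay system: NIH/3T3 fibroblasts plus reporter T. cruzi. Amount: NIH/3T3 cells, 5,000 per well. Buffer or medium: DMEM, 2% fetal bovine serum. Doses: compound pinned at 50 nL/well, DMSO. Schedule: ≥90 h infection period, 3 h prior cell attachment. Signal: luminescent β-galactosidase signal after 60 min lysis. Read-out: parasite load inhibition, %.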
Each line names hits and unclear results; the compound was inactive in the other large screens. Sampled rows, rich in hits. Any-hit rate of the full collection: about 5.7%.

CCOC(=O)C1CCCN(CC(=O)NC2=Nc3ccccc3N=C(C)C2c2ccccc2)C1 (configuration not stated)	none
C[C@H](CO)N1C[C@H](C)[C@@H](CN(C)S(=O)(=O)c2ccc(F)cc2)Oc2ccc(NC(=O)NC3CCCCC3)cc2C1=O	none (no result: CSC inhib, Beta apoptosis, SKKanGAS inh, Calb FLC, T cruzi inh)
c1cc(-c2noc(CC3CCCCC3)n2)ccn1	Beta apoptosis 79 (no result: Calb FLC)
CCOC(=O)COc1ccc(S(=O)(=O)N2CCN(c3ccccc3F)CC2)cc1	Calb FLC 103
C/C(CC1CC(C)(C)OC1=O)=N\NC(N)=S (configuration not stated)	none
Cc1ccccc1OCC(=O)Nc1ccccc1NC(=O)c1ccco1	none (no result: Beta apoptosis)
CCC(C)[C@H]1CN=C(N)N1CCc1cccc(F)c1 (some centres not stated)	none
CN(C)c1ccc(/C=C2\C(=N)N3N=C(CC(=O)N4CCCCC4)SC3=NC2=O)cc1	none
COc1ccc(-c2ncn(CCC#N)c2[N+](=O)[O-])cc1	SKKanGAS inh 97
CC(=O)c1c(C)oc2c1C(=O)c1ccccc1C2=O	CSC inhib 83, Beta apoptosis 96 (no result: Mdm2 MdmX PPI)
O=C(NCCCN1CCN(CCCNC(=O)c2cccc([N+](=O)[O-])c2)CC1)c1cccc([N+](=O)[O-])c1	Calb FLC inconclusive, T cruzi inh 56
O=C(Nc1ccc(S(=O)(=O)N2CCCCC2)cc1)c1ccc(CN2CCc3ccccc3C2)cc1	Beta apoptosis 107
COc1ccc(NC(=S)NNc2ccc([N+](=O)[O-])cc2S(=O)(=O)Nc2ccc(C)cc2C)cc1	SKKanGAS inh 65, Calb FLC inconclusive
Cc1ccc2nc(NC3=NC(CC(=O)O)C(=O)N3)nc(C)c2c1 (configuration not stated)	none
COc1c(N2CCN(C(=S)NCc3ccccc3)C(C)C2)c(F)cc2c(=O)c(C(=O)O)cn(C3CC3)c12 (configuration not stated)	SKKanGAS inh 106 (no result: CSC inhib)
O=C(Nc1nnc(-c2cccs2)o1)c1cc(-c2ccccc2)nc2ccccc12	SKKanGAS inh 92
O=C(CC1S/C(=N/N=C/c2cccs2)NC1=O)Nc1ccc(Cl)cc1 (configuration not stated)	none
Cc1c(Cl)cccc1NC(=S)N(Cc1cccnc1)Cc1ccccc1Cl	T cruzi inh 75.3
Nn1c(SCc2c(F)cccc2F)nnc1-c1ccccn1	none
CC(=O)Nc1c(C)nn(-c2ccc([N+](=O)[O-])cc2)c1C	none
Cn1cc([N+](=O)[O-])c(C(=O)NCc2ccccc2)n1	none
Cc1cccc(CCNS(=O)(=O)c2ccc3c(c2)NC(=O)CS3)c1	none
Cc1ccc(NC(=O)c2cc([N+](=O)[O-])ccc2NCc2cccnc2)cc1Cl	T cruzi inh 57
CCn1c2ccccc2c2cc(CNCCCN3CCOCC3)ccc21	T cruzi inh 61
O=C(Nc1cccc(S(=O)(=O)Nc2ccc(Cl)cc2)c1)c1ccc(Cl)nc1	Beta apoptosis 78.7
COc1ccc(C2CC(c3ccc(Br)cc3)=NN2C(=O)CSC2=NN3CCCC(=O)N=C3S2)cc1 (configuration not stated)	T cruzi inh 60.0
Cc1ccc(-n2c3nc(=O)[nH]c(=O)c-3cc3cc([N+](=O)[O-])ccc32)cc1C	CSC inhib 84
CCOc1ccccc1NC(=O)c1cc(-c2ccncc2)nc2c(Cl)cccc12	T cruzi inh 57.1 (no result: CSC inhib, Beta apoptosis, Mdm2 MdmX PPI)
COc1cc(/C=N/Nc2ccccc2)ccc1O	none
CC(C)(C)n1nc2c(c1NC(=O)c1c(F)cccc1F)CS(=O)(=O)C2	none
COCCNC(=O)c1cc(-c2ccccc2)nn1CC1CC(c2cccnc2)=NO1 (configuration not stated)	none
CCc1nc2ccccc2c(C(=O)Nc2ccc(F)cc2)c1C	none
CN(C)/C=C(\C=N\OCc1ccc(Cl)cc1Cl)C(=O)Nc1ccc(Cl)c(Cl)c1	CSC inhib 85, SKKanGAS inh 113
N#C/C(=C\Nc1ccc2c(c1)OCCO2)c1nc(-c2ccccc2)cs1	none
CCN(CC)S(=O)(=O)c1ccc(N2CCN(c3cccc(OC)c3)CC2)c([N+](=O)[O-])c1	T cruzi inh 65
CCOC(=O)C1CCCN(S(=O)(=O)c2ccc(-c3cc(C)no3)s2)C1 (configuration not stated)	none
O=C(CCN1C(=O)c2ccccc2C1=O)Oc1ccc2ccccc2c1	none
